Common to all, as to assay type: functional
In experiment [1] the test system is Jurkat. The experiment is described as follows: Cytotoxicity against human Jurkat cells assessed as cell viability ratio at 10 uM after 24 hrs by MTT assay relative to control. The method in brief:
(§1)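 Suspension lines grown in α-MEM plus 10% FBS and penicillin-streptomycin, 37 °C, 5% CO2. Seeded at 30,000 cells/well in phenol-red-free α-MEM and rested 15 h. Exposed to 10 µM, or 2 µM in the lower-dose repeat, at 1% DMSO final for 24 h. 5 mg/ml MTT added directly for 3 h at 37 °C. Plates spun, formazan dissolved in DMSO, OD read at 550 nm. Viability relative to vehicle.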
(Tetrazolium dyes change colour on reduction, which living cells bring about.)

The subject of experiment [2] is JeKo-1. Nature of the experiment: Cytotoxicity against human JeKo1 cells assessed as cell viability ratio at 10 uM after 24 hrs by MTT assay relative to control. Summed up: as §1
Experiment [3] deals with HeLa. Nature of the experiment: Cytotoxicity against human HeLa cells assessed as cell viability ratio at 10 uM after 24 hrs by MTT assay relative to control. The method in brief:
(§2)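 Adherent lines in DMEM plus 10% FBS and penicillin-streptomycin, 37 °C, 5% CO2, lifted with Accutase. Seeded at 500–10,000 cells/well and rested 15 h. Compounds from 10 mM DMSO stocks dosed at 10 µM final, 1% DMSO final, n = 5, for 24 h. Medium then swapped for 1 mg/ml MTT in phenol-red-free medium for 3 h at 37 °C. Formazan dissolved in DMSO, OD read at 550 nm. Viability normalised to 1% DMSO vehicle control.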

Experiment [4] concerns A549. Nature of the experiment: Cytotoxicity against human A549 cells assessed as cell viability ratio at 10 uM after 24 hrs by MTT assay relative to control. The method in brief: as §2
Experiment [5] concerns HCT-116. Nature of the experiment: Cytotoxicity against human HCT116 cells assessed as cell viability ratio at 10 uM after 24 hrs by MTT assay relative to control.
For experiment [6], the system named is SJSA-1. The experiment is described as follows: Cytotoxicity against human SJSA1 cells assessed as cell viability ratio at 10 uM after 24 hrs by MTT assay relative to control. Summed up:
as §2

For experiment [7], the system named is SK-N-MC. Nature of the experiment: Cytotoxicity against human SK-N-MC cells assessed as cell viability ratio at 10 uM after 24 hrs by MTT assay relative to control. Summed up:
as §2

Experiment [8] relates to PC-3. The experiment is described as follows: Cytotoxicity against human PC3 cells assessed as cell viability ratio at 10 uM after 24 hrs by MTT assay relative to control. Summed up:
as §2

Experiment [9] relates to MDA-MB-231. The experiment is described as follows: Cytotoxicity against human MDA-MB-231 cells assessed as cell viability ratio at 10 uM after 24 hrs by MTT assay relative to control. Summed up: as §2
The test system of experiment [10] is SK-MEL-2. Nature of the experiment: Cytotoxicity against human SK-MEL-2 cells assessed as cell viability ratio at 10 uM after 24 hrs by MTT assay relative to control. The method in brief:
as §2

Experiment [11] concerns Jurkat. Nature of the experiment: Cytotoxicity against human Jurkat cells assessed as cell viability at 2 uM after 24 hrs by MTT assay relative to control. To be noted: read-out: Activity. Summed up: as §1
Experiment [12] concerns JeKo-1. Nature of the experiment: Cytotoxicity against human JeKo1 cells assessed as cell viability at 2 uM after 24 hrs by MTT assay relative to control. To be noted: JeKo-1, 24 h, read-out: Activity. The method in brief: as §1
The subject of experiment [13] is Jurkat. The experiment is described as follows: Cytotoxicity against human Jurkat cells assessed as cell viability at 10 uM after 24 hrs by MTT assay relative to control. The conditions noted are these: read-out: Activity. The method in brief:
as §1

The test system of experiment [14] is JeKo-1. Nature of the experiment: Cytotoxicity against human JeKo1 cells assessed as cell viability at 10 uM after 24 hrs by MTT assay relative to control. The conditions noted are these: JeKo-1, 24 h, read-out: Activity. Summed up: as §1
In experiment [15] the test system is HeLa. The experiment is described as follows: Cytotoxicity against human HeLa cells assessed as cell viability at 10 uM after 24 hrs by MTT assay relative to control. The conditions noted are these: read-out: Activity. The method in brief: as §2
In experiment [16] the test system is A549. Nature of the experiment: Cytotoxicity against human A549 cells assessed as cell viability at 10 uM after 24 hrs by MTT assay relative to control. The conditions noted are these: A549, 24 h, read-out: Activity. Summed up:
as §2

Experiment [17] deals with HCT-116. The experiment is described as follows: Cytotoxicity against human HCT116 cells assessed as cell viability at 10 uM after 24 hrs by MTT assay relative to control. The conditions noted are these: HCT-116, 24 h, read-out: Activity. Summed up: as §2
In experiment [18] the test system is SJSA-1. The experiment is described as follows: Cytotoxicity against human SJSA1 cells assessed as cell viability at 10 uM after 24 hrs by MTT assay relative to control. The conditions noted are these: SJSA-1, 24 h, read-out: Activity. The method in brief:
as §2

The subject of experiment [19] is SK-N-MC. The experiment is described as follows: Cytotoxicity against human SK-N-MC cells assessed as cell viability at 10 uM after 24 hrs by MTT assay relative to control. The conditions noted are these: read-out: Activity. Summed up: as §2
The test system of experiment [20] is PC-3. Nature of the experiment: Cytotoxicity against human PC3 cells assessed as cell viability at 10 uM after 24 hrs by MTT assay relative to control. To be noted: PC-3, 24 h, read-out: Activity. The method in brief:
as §2

The subject of experiment [21] is MDA-MB-231. Nature of the experiment: Cytotoxicity against human MDA-MB-231 cells assessed as cell viability at 10 uM after 24 hrs by MTT assay relative to control. To be noted: MDA-MB-231, 24 h, read-out: Activity. The method in brief:
as §2

Experiment [22] concerns SK-MEL-2. The experiment is described as follows: Cytotoxicity against human SK-MEL-2 cells assessed as cell viability at 10 uM after 24 hrs by MTT assay relative to control. The conditions noted are these: SK-MEL-2, 24 h, read-out: Activity. Summed up:
as §2

In experiment [23] the test system is Jurkat. The experiment is described as follows: Cytotoxicity against human Jurkat cells assessed as cell viability after 24 hrs by MTT assay. The conditions noted are these: read-out: LC50 (the source's name). Summed up:
(§3)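 Suspension cells grown in α-MEM with 10% FBS and penicillin-streptomycin, seeded at 30,000 cells/well in phenol red-free medium and held 15 h before treatment. Compounds diluted from 10 mM DMSO stocks, final 1% DMSO, for 24 h. MTT (5 mg/ml stock) added directly for 3 h at 37 °C, then centrifugation, DMSO solubilization, OD 550 nm. LC50 from dose-response curves normalized to vehicle.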

For experiment [24], the system named is JeKo-1. The experiment is described as follows: Cytotoxicity against human JeKo1 cells assessed as cell viability after 24 hrs by MTT assay. The conditions noted are these: JeKo-1, 24 h, read-out: LC50 (the source's name). The method in brief: as §3
Experiment [25] has as its system HeLa. The experiment is described as follows: Cytotoxicity against human HeLa cells assessed as cell viability after 24 hrs by MTT assay. The conditions noted are these: read-out: LC50 (the source's name). The method in brief:
(§4)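 Adherent cells grown in DMEM with 10% FBS and penicillin-streptomycin, dissociated with Accutase, seeded at 500–10,000 cells/well and held 15 h before treatment. Compounds diluted from 10 mM DMSO stocks, final 1% DMSO, for 24 h at 37 °C, 5% CO2. Medium replaced with 1 mg/ml MTT for 3 h, formazan dissolved in DMSO, OD 550 nm. LC50 from dose-response curves normalized to 1% DMSO vehicle.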

Experiment [26] relates to A549. The experiment is described as follows: Cytotoxicity against human A549 cells assessed as cell viability after 24 hrs by MTT assay. The conditions noted are these: A549, 24 h, read-out: LC50 (the source's name). Summed up: as §4
The test system of experiment [27] is HCT-116. The experiment is described as follows: Cytotoxicity against human HCT116 cells assessed as cell viability after 24 hrs by MTT assay. To be noted: HCT-116, 24 h, read-out: LC50 (the source's name). The method in brief: as §4
Experiment [28] has as its system SJSA-1. The experiment is described as follows: Cytotoxicity against human SJSA1 cells assessed as cell viability after 24 hrs by MTT assay. The conditions noted are these: SJSA-1, 24 h, read-out: LC50 (the source's name). Summed up: as §4
Experiment [29] has as its system SK-N-MC. The experiment is described as follows: Cytotoxicity against human SK-N-MC cells assessed as cell viability after 24 hrs by MTT assay. The conditions noted are these: read-out: LC50 (the source's name). Summed up:
as §4

For experiment [30], the system named is PC-3. The experiment is described as follows: Cytotoxicity against human PC3 cells assessed as cell viability after 24 hrs by MTT assay. To be noted: PC-3, 24 h, read-out: LC50 (the source's name). The method in brief:
as §4

The subject of experiment [31] is MDA-MB-231. The experiment is described as follows: Cytotoxicity against human MDA-MB-231 cells assessed as cell viability after 24 hrs by MTT assay. To be noted: MDA-MB-231, 24 h, read-out: LC50 (the source's name). Summed up:
as §4

Experiment [32] deals with SK-MEL-2. The experiment is described as follows: Cytotoxicity against human SK-MEL-2 cells assessed as cell viability after 24 hrs by MTT assay. The conditions noted are these: SK-MEL-2, 24 h, read-out: LC50 (the source's name). Summed up: as §4

For `C=C1C(=O)O[C@@H]2[C@H]3O[C@]3(C)CC/C=C(\C)[C@@H](O)C[C@@H]12`, the “fold change (FC)” value was found to be 1 with Jurkat [1]; 1 with JeKo-1 [2]; 0.2 with HeLa [3]; 1 in the experiment on A549 [4]; 1 in the experiment on HCT-116 [5]; 0.9 with SJSA-1 [6]. Also, the “fold change (FC)” value amounted to 1 in the experiment with SK-N-MC [7], 1 in the experiment on PC-3 [8], 0.9 with MDA-MB-231 [9] and 1 in the experiment with SK-MEL-2 [10].

With `C=C1C(=O)O[C@@H]2[C@H]3O[C@]3(C)CC/C=C(\CO)CC[C@@H]12`, the “fold change (FC)” value in the experiment on Jurkat [1] is 1; in the experiment with JeKo-1 [2], 1; in the experiment with HeLa [3] it was 0.3; in the experiment on A549 [4], 0.9; in the experiment with HCT-116 [5], 0.9; in the experiment on SJSA-1 [6], 0.9. For the same compound, the “fold change (FC)” value in the experiment on SK-N-MC [7], in the experiment on PC-3 [8], in the experiment on MDA-MB-231 [9] and in the experiment with SK-MEL-2 [10] was 1 in each case.

For `C=C1C(=O)O[C@@H]2[C@H]3O[C@]3(C)CC/C=C(/COC(=O)Nc3cc(C(F)(F)F)cc(C(F)(F)F)c3)CC[C@@H]12`, the viability at 2 µM amounted to 74.9% in the experiment on Jurkat [11] and 71.5% in the experiment on JeKo-1 [12]. Also, the viability at 10 µM in the experiment on Jurkat [13] was 0%; in the experiment with JeKo-1 [14], -1.8%; in the experiment on HeLa [15] it was 3.8%; with A549 [16], 25.1%; in the experiment on HCT-116 [17], 3.9%; in the experiment on SJSA-1 [18], 23.3%. For the same compound, the viability at 10 µM in the experiment with SK-N-MC [19] is 2.1%; in the experiment on PC-3 [20], 13.7%; in the experiment on MDA-MB-231 [21] it was 5.5%; in the experiment on SK-MEL-2 [22] it was 25.7%. For the same compound, the CC50 in the experiment on Jurkat [23] was determined as 3.3 µM; with JeKo-1 [24] it was 3.4 µM; in the experiment with HeLa [25], 1.5 µM; with A549 [26], 5.5 µM; in the experiment on HCT-116 [27] it was 5.9 µM; in the experiment on SJSA-1 [28] it was 9.2 µM. Further, the CC50 with SK-N-MC [29] came to 0.6 µM; in the experiment with PC-3 [30], 5.5 µM; in the experiment on MDA-MB-231 [31], 6.1 µM; in the experiment on SK-MEL-2 [32], 4.3 µM.

Source of the values: ChEMBL document CHEMBL4219033, “Anticancer activity profiling of parthenolide analogs generated via P450-mediated chemoenzymatic synthesis” (2018).
